Source: PubChem BioAssay
CAL PDZ FP-1: untagged CAL PDZ binding inhibitors, primary screen, biochemical, fluorescence polarization, HTS. Golgi-associated PDZ and coiled-coil motif-containing protein (Homo sapiens), Q9HD26. purified CAL PDZ, TMR-peptide fluorescence polarization, 1 h. inhibition, % at 24.9 µM. 300,000 tested, 0.92% active. AID 602252, 2012;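 active = mean inhibition of at least 30% with at least half of replicates also reaching 30%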;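 also: 0% = DMSO neutral control and 100% = excess unlabeled competitor peptide PRC23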
ARNT-TACC3 inh: disruptors of ARNT/TACC3 protein interaction, primary screen, biochemical, AlphaScreen, single concentration; 390,000 tested, 0.66% active; Transforming acidic coiled-coil-containing protein 3 (Homo sapiens), Q9Y6A5; inhibition, % at 9.99 µM; AlphaScreen His-ARNT PAS-B/GST-TACC3 binding, luminescence; TACC3 fragment carries E629A point mutation;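 active = mean inhibition of replicates at least 50% and at least half of replicates each reaching 50%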;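 also: 0% = complete ARNT plus TACC3 wells and 100% = ARNT alone without TACC3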
CAL PDZ FP-2: CAL PDZ peptide-binding inhibitors, primary screen, biochemical, fluorescence polarization, Cer-tagged CAL PDZ, HTS; 330,000 tested, 0.02% active; purified CAL PDZ, TMR-peptide fluorescence polarization, 1 h; Golgi-associated PDZ and coiled-coil motif-containing protein (Homo sapiens), Q9HD26; inhibition, % at 20 µM;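 active = highest replicate inhibition of at least 40%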;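 also: plate controls were DMSO neutral control wells for no effect and unlabeled competitor peptide control wells for full effect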
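Assay system – tagged CAL PDZ protein CerCALP, purified · Timing – 1 h at RT · Compound – single point, 20 µM · Measured by – fluorescence polarization from S- and P-plane intensities, G-factor corrected · Evaluation – inhibition from polarization loss · Probe or stimulus – TMR reporter peptide T*-PRC34 · Buffer or medium – pH 7.4 phosphate-saline buffer, reducing agent, detergent, IgG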
ARNT Alpha ctr-1: AlphaScreen signal interference compounds, dose response, artefact control for ARNT-TACC3 interaction inhibitor project, biochemical, luminescence, cherry-pick; shares compounds with ARNT-TACC3 inh; AC50, µM (titrated, usually from 68 µM), for inactives: at the highest dose activity change, negative = signal decrease; 1,200 tested, 50% active; His-ARNT PASB-GST AlphaScreen artifact counter-screen;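 active = every separate test run was called active for a drop in luminescence, with AC50 within twice the top valid dose, actives reach about 71 µM in these data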
ARNT Alpha ctr-2: AlphaScreen signal interference by compounds, dose response, artefact control for ARNT/TACC3 disruptor project, biochemical, dual-tagged ARNT, dry powder; shares compounds with ARNT-TACC3 inh; AC50, µM; 45 tested, 70% active; AID 720564, 2013; Dual-tagged His-ARNT PASB-GST AlphaScreen artifact counter-screen;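 active = luminescence drop, with half-maximal potency fitted within twice the sample's top valid dose, cut at about 70 µM in these data; inactive = the rest, including signal moving the wrong way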
Starred values were filed as active, the others as inactive; x = not tested or not shown; + = active, no number. Rows were chosen to be rich in hits. Some 1.2% of all compounds tested hit in one or more screens of this group.

SMILES | CAL PDZ FP-1 | ARNT-TACC3 inh | CAL PDZ FP-2 | ARNT Alpha ctr-1 | others
O=C(COc1ccccc1)NCC1COc2ccccc2O1 (stereo not given) | x | -11 | -4 | x
COc1cccc(/C=N/NC(=O)C(=O)N2CCCC2)c1OC | -3 | -3 | -1 | x
FC(F)(F)c1cnc(-c2cnc(-c3ccncc3)nc2)c(Cl)c1 | -2 | 0 | 0 | x
CN1CCN(C(c2ccccn2)c2cc(Cl)c3cccnc3c2O)CC1 (stereo not given) | 14 | 52* | -1 | 21µM*
CC(=O)Nc1cccc(NC(=O)CSc2ccc(-c3ccccn3)nn2)c1 | 2 | 58* | -2 | 14µM*
CCOC(=O)C1=NOC(CNC(=O)c2c(-c3ccccc3Cl)noc2C)C1 (stereo not given) | -7 | x | 0 | x
COc1ccc(NC(=O)N[C@H]2CC[C@@H](CCn3cc(-c4ccccn4)nn3)O[C@H]2CO)cc1 | x | 65* | x | 40µM*
COc1cc(N)c2ncccc2c1OC | -4 | 23 | 2 | x
Cc1noc(C)c1NC(=O)Nc1ccc2c(c1)C(=O)N([C@@H](C)CO)C[C@@H](C)[C@@H](CN(C)C(=O)Nc1ccc(F)cc1)OCCCC[C@@H](C)O2 | x | 4 | x | x
Cc1ccc(C2C(C#N)=C(N)Oc3n[nH]c(-c4cccs4)c32)cc1 (stereo not given) | 2 | -3 | -3 | x
CC(=O)NC1=NC(=O)/C(=C/c2cn(C(C)=O)nc2-c2ccccc2)S1 | 1 | 54* | -4 | -16%
CCSc1nnc(NC(=O)C2CCCCC2C(=O)O)s1 (stereo not given) | 3 | + | 0 | 0%
COc1cc(Cc2nccc3cc(OC)c(OC)cc23)c(S(=O)(=O)O)cc1OC | 1 | + | 1 | -4%
Cc1ccc(CNC(=O)CCNS(=O)(=O)c2ccc3c(c2)c(=O)n(C)c(=O)n3C)cc1 | x | 8 | -2 | x
COc1ccc(NC(=O)Nc2ccc3c(c2)CC(=O)N([C@@H](C)CO)C[C@H](C)[C@@H](CN(C)Cc2ccc(Oc4ccccc4)cc2)O3)cc1 | x | 17 | x | x
CCCOc1ccc(/C=N/Nc2cc(N3CCOCC3)ncn2)c(O)c1 | -5 | 58* | 1 | -27%
CCCNC(=O)N1C[C@@H](O)COC[C@H]2O[C@@H](CC(=O)NCc3ccc(Cl)c(Cl)c3)CC[C@@H]21 | x | 7 | x | x
COc1ccc(NC(=O)Nc2ccc3c(c2)CC(=O)N([C@@H](C)CO)C[C@@H](C)[C@H](CN(C)Cc2ccc(Oc4ccccc4)cc2)O3)cc1 | x | 58* | x | 20µM*
COc1ccc(/C=N/NC(=O)c2nonc2C)cc1 | -3 | -3 | 0 | x
O=C(Nc1nc(-c2ccccn2)cs1)c1ccco1 | x | 59* | 0 | 26µM* | ARNT Alpha ctr-2=9.8*
C[C@H]1CN([C@@H](C)CO)C(=O)c2cccc(NS(=O)(=O)c3ccc(Cl)cc3)c2O[C@H]1CN(C)Cc1ccc(C(=O)O)cc1 | x | -2 | x | x
Cn1c(/C=C/c2ccc(Cl)cc2)c([N+](=O)[O-])c(=O)n(C)c1=O | -12 | -6 | 1 | x
COc1ccc(-c2cnc3c(c2)C(=O)N([C@H](C)CO)C[C@@H](C)[C@@H](CN(C)Cc2cccnc2)O3)cc1 | x | 37 | x | x
Cc1ccc(S(=O)(=O)N(C)C[C@@H]2OCCCC[C@@H](C)Oc3ccc(NS(C)(=O)=O)cc3C(=O)N([C@@H](C)CO)C[C@@H]2C)cc1 | x | -7 | x | x
Cc1[nH]n(-c2cccc3ccccc23)c(=O)c1/C=N/NC(=O)c1cccc([N+](=O)[O-])c1 | -9 | 6 | -3 | x
O=C(C[C@@H]1C[C@H]2c3cc(NC(=O)c4cccnc4)ccc3O[C@H]2[C@H](CO)O1)NCc1ccncc1 | x | -9 | x | x
COc1ccc(NC(=O)N[C@H]2CC[C@@H](CCn3cc(-c4ccccn4)nn3)O[C@@H]2CO)cc1 | x | 95* | x | 39µM*
CC(=O)c1cccc(NC(=O)CSc2ccc(-c3ccccn3)nn2)c1 | -3 | 55* | -1 | 15µM*
CCOc1ccc(C(=O)Nc2nnc(C3=COCCO3)o2)cc1 | 0 | 27 | -4 | x
